ChEMBL document CHEMBL1208732, “Addressing PXR liabilities of phthalazine-based hedgehog/smoothened antagonists using novel pyridopyridazines” (Bioorg Med Chem Lett, 2010)

Experiments:
[1] = molecular target: T1, Nuclear receptor subfamily 1 group I member 2 (Homo sapiens, UniProt O75469); assay: Activation of human PXR expressed in HepG2 cells assessed as luciferase activity at 2 uM by chemiluminescence assay relative to rifampin; assay type: cell-based; conditions: hepg2, 2 µM
T1 sequence (O75469 whole entry): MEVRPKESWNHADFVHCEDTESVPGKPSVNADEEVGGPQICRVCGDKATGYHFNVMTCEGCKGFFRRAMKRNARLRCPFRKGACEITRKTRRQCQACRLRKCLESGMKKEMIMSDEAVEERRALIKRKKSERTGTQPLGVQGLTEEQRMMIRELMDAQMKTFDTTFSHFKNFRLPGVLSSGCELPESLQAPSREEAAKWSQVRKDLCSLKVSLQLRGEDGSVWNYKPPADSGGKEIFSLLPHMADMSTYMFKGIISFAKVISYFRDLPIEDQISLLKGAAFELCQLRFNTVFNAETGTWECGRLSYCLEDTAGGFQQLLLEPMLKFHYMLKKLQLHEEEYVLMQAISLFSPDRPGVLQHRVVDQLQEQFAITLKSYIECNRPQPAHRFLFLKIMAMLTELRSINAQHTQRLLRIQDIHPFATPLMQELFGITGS
How it was run: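 HepG2 cells transfected with a luciferase reporter construct driven by human PXR cDNA. Luciferase activity read by chemiluminescence and expressed as percent of the rifampin control.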

[2] = Metabolic stability in rat liver microsomes assessed as compound turn over after 30 mins; assay type: ADME, Microsome; conditions: read-out: Activity
How it was run: (§1)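 Percent turnover of compound within 30 min in human or rat liver microsome homogenates.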

Protein smoothened [3] = molecular target: Protein smoothened (Homo sapiens, UniProt Q99835); assay: Antagonist activity at human Smo receptor in HEPM cells assessed as inhibition of Gli expression after 24 hrs by quantigene assay; assay type: functional, cell-based
How it was run: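 HEPM cells incubated with compound in MEM with 0.5% charcoal-dextran treated FBS and […] myristoylated mouse Shh protein. GLI expression measured 24 h after adding compound and Shh, using a Quantigene assay.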

[4] = Metabolic stability in human liver microsomes assessed as compound turn over after 30 mins; assay type: ADME, Microsome; conditions: read-out: Activity; how it was run: as §1
[5] = AUC in rat at 2 mg/kg, po; assay type: ADME, organism-based; parameters: dose 2 mg/kg, route oral; conditions: plasma
How it was run: (§2)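 Pharmacokinetics measured in rat or mouse, with intravenous dosing at 0.5 mg/kg and oral dosing at 2 mg/kg. Reported parameters are iv clearance, Vdss, oral AUC and %F.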

[6] = Fraction unbound in mouse plasma by ultra centrifugation method; assay type: ADME, cell-free
[7] = Clearance in rat at 0.5 mg/kg, iv; assay type: ADME, organism-based; parameters: dose 0.5 mg/kg, route intravenous; conditions: in vivo; how it was run: as §2
[8] = Volume of distribution at steady state in rat at 0.5 mg/kg, iv and 2 mg/kg, po; assay type: ADME, organism-based; conditions: in vivo, read-out: Vdss; how it was run: as §2
[9] = Oral bioavailability in rat at 2 mg/kg; assay type: ADME, organism-based; conditions: in vivo; how it was run: as §2
Protein smoothened [10] = molecular target: Protein smoothened (Mus musculus, UniProt P56726); assay: Antagonist activity at mouse cloned Smo receptor expressed in NIH-3T3 cells co expressing Gli1 binding site after 15 hrs by luciferase reporter gene assay; assay type: cell-based, NIH3T3
How it was run: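 Stable NIH-3T3 clone carrying a luciferase reporter (pGL4.16) with five consensus Gli1 binding sites. Cells incubated 15 h with compound in Optimem with 0.5% charcoal-dextran treated FBS and […] myristoylated mouse Shh. Luciferase read with Bright-Glo on a luminometer. Threefold dilution series, run in quadruplicate.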

Mus musculus [11] = assay: Clearance in mouse at 0.5 mg/kg, iv; assay type: ADME, organism-based; parameters: dose 0.5 mg/kg, route intravenous; conditions: in vivo; how it was run: as §2
[12] = Volume of distribution at steady state in mouse at 0.5 mg/kg, iv and 2 mg/kg, po; assay type: ADME, organism-based; conditions: in vivo, read-out: Vdss; how it was run: as §2
Mus musculus [13] = assay: AUC in mouse at 2 mg/kg, po; assay type: ADME, organism-based, Plasma; parameters: dose 2 mg/kg, route oral; conditions: in vivo; how it was run: as §2
Mus musculus [14] = assay: Oral bioavailability in mouse at 2 mg/kg; assay type: ADME, organism-based; conditions: in vivo; how it was run: as §2
Mus musculus [15] = assay: Reduction of Gli1 expression in po dosed NOD-SCID mouse skin after 6 hrs by RT-PCR analysis; assay type: functional, organism-based
How it was run: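 Female NOD-Scid mice aged 5–8 weeks had one hind flank shaved, then regrown hair removed with wax strips 4 days later. After 5 days mice were dosed orally with compound or vehicle, and skin was harvested 6 h post-dose into RNALater. Tissue homogenized and RNA purified. Four mice per group, two samples per animal, analysed by Dunnett's method.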

Protein smoothened (Homo sapiens, UniProt Q99835), sequence (Q99835 whole entry): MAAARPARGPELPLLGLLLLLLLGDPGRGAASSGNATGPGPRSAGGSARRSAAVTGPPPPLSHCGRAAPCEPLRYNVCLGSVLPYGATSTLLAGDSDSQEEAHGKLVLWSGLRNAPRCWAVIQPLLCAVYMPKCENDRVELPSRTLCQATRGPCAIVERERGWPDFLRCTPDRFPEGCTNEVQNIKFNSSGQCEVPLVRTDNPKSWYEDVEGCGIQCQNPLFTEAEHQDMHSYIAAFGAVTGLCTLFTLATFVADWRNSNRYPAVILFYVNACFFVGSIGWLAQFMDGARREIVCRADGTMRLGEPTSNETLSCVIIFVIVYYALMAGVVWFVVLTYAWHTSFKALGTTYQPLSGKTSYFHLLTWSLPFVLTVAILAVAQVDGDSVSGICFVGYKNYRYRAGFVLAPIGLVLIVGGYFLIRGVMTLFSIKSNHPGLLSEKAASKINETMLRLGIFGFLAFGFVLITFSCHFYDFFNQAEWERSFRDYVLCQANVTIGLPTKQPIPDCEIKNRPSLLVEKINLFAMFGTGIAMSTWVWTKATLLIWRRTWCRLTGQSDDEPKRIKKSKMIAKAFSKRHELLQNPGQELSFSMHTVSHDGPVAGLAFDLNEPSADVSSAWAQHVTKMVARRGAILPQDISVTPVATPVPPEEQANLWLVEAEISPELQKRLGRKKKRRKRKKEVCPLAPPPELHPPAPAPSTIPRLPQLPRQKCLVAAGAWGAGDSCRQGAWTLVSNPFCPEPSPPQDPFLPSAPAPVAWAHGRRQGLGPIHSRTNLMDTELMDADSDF
Protein smoothened (Mus musculus, UniProt P56726), sequence (P56726 whole entry): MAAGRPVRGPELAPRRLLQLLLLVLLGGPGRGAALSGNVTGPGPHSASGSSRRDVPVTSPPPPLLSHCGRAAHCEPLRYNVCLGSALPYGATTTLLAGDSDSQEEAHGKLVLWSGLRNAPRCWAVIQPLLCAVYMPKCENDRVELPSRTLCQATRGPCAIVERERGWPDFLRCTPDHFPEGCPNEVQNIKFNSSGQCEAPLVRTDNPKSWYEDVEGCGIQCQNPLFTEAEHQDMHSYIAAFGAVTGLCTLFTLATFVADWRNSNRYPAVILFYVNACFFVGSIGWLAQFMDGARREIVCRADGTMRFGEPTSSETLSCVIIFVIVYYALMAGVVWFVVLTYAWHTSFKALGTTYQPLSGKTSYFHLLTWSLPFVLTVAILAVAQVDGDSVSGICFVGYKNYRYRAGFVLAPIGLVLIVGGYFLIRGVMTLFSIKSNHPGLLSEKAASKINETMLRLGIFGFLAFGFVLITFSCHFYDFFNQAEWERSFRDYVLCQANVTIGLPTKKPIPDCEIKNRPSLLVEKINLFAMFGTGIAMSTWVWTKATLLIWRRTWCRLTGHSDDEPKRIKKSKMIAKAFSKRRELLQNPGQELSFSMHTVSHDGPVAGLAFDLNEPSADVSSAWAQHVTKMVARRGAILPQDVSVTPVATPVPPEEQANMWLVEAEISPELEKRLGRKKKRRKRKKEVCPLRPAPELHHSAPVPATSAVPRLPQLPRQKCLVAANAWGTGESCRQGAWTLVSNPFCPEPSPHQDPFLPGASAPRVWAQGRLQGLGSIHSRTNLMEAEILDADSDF

Row | SMILES | Activity [1] | metabolised at 0.5 h [2] | IC50 (Protein smoothened [3]) | metabolised at 0.5 h [4] | also measured
1 | O=C(c1ccccc1)N1CCN(c2nnc(-c3ccc(Cl)c(Cl)c3)c3ccccc23)CC1 | 48% | 13% |  |  | 
2 | C[C@@H]1CN(C(=O)c2ccccc2)CCN1c1nnc(-c2ccc(C(F)(F)F)cc2)c2ccccc12 | 81% |  |  |  | AUC [5]: 1200 ng·h/mL; fraction unbound [6]: 0.06
3 | CC(=O)Oc1ccc(-c2nnc(N3CCN(C(=O)c4ccccc4)C[C@H]3C)c3ccccc23)cc1 | 6.1% | > 95% | 3.3 nM | > 95% | 
4 | C[C@@H]1CN(C(=O)c2ccccc2)CCN1c1nnc(-c2ccc(N(C)C)cc2)c2ccccc12 | 17% |  |  |  | 
5 | C[C@@H]1CN(C(=O)c2ccccc2)CCN1c1nnc(-c2ccc(CC(N)=O)cc2)c2ccccc12 | 2.7% | 10% | 4.8 nM | 10% | clearance [7]: 18.3 mL/min/kg; Vd [8]: 1.4 L/kg; AUC [5]: 460 ng·h/mL; bioavailability [9]: 22%
6 | C[C@@H]1CN(C(=O)c2ccccc2)CCN1c1nnc(-n2ccnc2)c2ccccc12 | 3.7% | 16% | > 1000 nM | < 10% | 
7 | C[C@@H]1CN(C(=O)c2ccccc2)CCN1c1nnc(-c2ccc(C(N)=O)cc2)c2ccccc12 | 5.9% | < 10% | 19 nM | < 10% | 
8 | C[C@@H]1CN(C(=O)c2ccccc2)CCN1c1nnc(-n2ccc3ccccc32)c2ccccc12 | 74% | 72% | 8 nM | 55% | 
9 | C[C@@H]1CN(C(=O)c2ccccc2)CCN1c1nnc(-n2cccc2)c2ccccc12 | 12% | 63% | 8.7 nM | 54% | 
10 | O=C(c1ccccc1)N1CCN(c2nnc(-c3ccccc3)c3ccccc23)CC1 | 12% | 39% |  |  | 
11 | C[C@@H]1CN(C(=O)c2ccccc2)CCN1c1nnc(-c2ccc(N3CCOCC3)cc2)c2ccccc12 | 6.6% | 28% | 21 nM | 19% | 
12 | C[C@@H]1CN(C(=O)c2ccccc2)CCN1c1nnc(-c2ccc(C(F)(F)F)cc2)c2ccncc12 | 9% | < 10% | 1 nM | 10% | IC50 (Protein smoothened [10]): 0.7 nM; clearance [7]: 7.67 mL/min/kg; CL (Mus musculus [11]): 10.7 mL/min/kg; Vd [8]: 3.5 L/kg; Vd [12]: 2 L/kg; AUC [5]: 3300 ng·h/mL; AUC (Mus musculus [13]): 3500 ng·h/mL; bioavailability [9]: 73%; F (Mus musculus [14]): 46%; EC50 (Mus musculus [15]): 460 nM; fraction unbound [6]: 0.035

Further lines, with some results ahead:

Row | Activity [1] | metabolised at 0.5 h [2] | IC50 (Protein smoothened [3]) | metabolised at 0.5 h [4] | SMILES | also measured
13 | 23% | 16% | 79 nM | 19% | C[C@@H]1CN(C(=O)c2ccccc2)CCN1c1nnc(-c2cccnc2)c2ccccc12 | 
14 | 2.7% | < 10% | > 1000 nM | < 10% | C[C@@H]1CN(C(=O)c2ccccc2)CCN1c1nnc(-c2ccc(C(=O)O)cc2)c2ccccc12 | 
15 | 7.5% |  | 12 nM | 30% | C[C@@H]1CN(C(=O)c2ccccc2)CCN1c1nnc(-c2ccccc2)c2cnccc12 | 
16 | 5.7% |  | 16 nM | 56% | C[C@@H]1CN(C(=O)c2ccccc2)CCN1c1nnc(-c2ccccc2)c2cccnc12 | 
17 | 4.1% |  | 66 nM | 13% | C[C@@H]1CN(C(=O)c2ccccc2)CCN1c1nnc(-c2ccccc2)c2ncccc12 | 
18 | 25% | 36% | 25 nM | 11% | C[C@@H]1CN(C(=O)c2ccccc2)CCN1c1nnc(-c2ccncc2)c2ccccc12 | 
19 | 4.9% |  | 5.8 nM | 13% | C[C@@H]1CN(C(=O)c2ccccc2)CCN1c1nnc(-c2ccccc2)c2ccncc12 | IC50 (Protein smoothened [10]): 3 nM; clearance [7]: 7.5 mL/min/kg; Vd [8]: 1.4 L/kg; AUC [5]: 1600 ng·h/mL; bioavailability [9]: 35%
20 | 3% | 15% |  |  | C[C@@H]1CN(C(=O)c2ccccc2)CCN1c1nnc(-c2ccc(CO)cc2)c2ccccc12 | clearance [7]: 95 mL/min/kg; Vd [8]: 1.8 L/kg
21 | 7.1% | < 10% | > 1000 nM | < 10% | C[C@@H]1CN(C(=O)c2ccccc2)CCN1c1nnc(-c2cncnc2)c2ccccc12 | 
22 | 32% | < 10% |  | < 10% | C[C@H]1CN(C(=O)c2ccccc2)CCN1c1nnc(-c2ccccc2)c2ccccc12 | 
23 | 16% | 17% | 57 nM | 12% | C[C@@H]1CN(C(=O)c2ccccc2)CCN1c1nnc(-c2ccccn2)c2ccccc12 | 
24 | 61% | 21% | 12 nM | < 10% | C[C@H]1CN(C(=O)c2ccccc2)CCN1c1nnc(-c2ccc(F)cc2)c2ccccc12 | 
25 | 30% | 12% |  |  | C[C@@H]1CN(C(=O)c2ccccc2)CCN1c1nnc(-c2ccccc2)c2ccccc12 | clearance [7]: 4.67 mL/min/kg; Vd [8]: 1.7 L/kg; AUC [5]: 1800 ng·h/mL; bioavailability [9]: 15%
26 | 7.8% | 22% | > 1000 nM | < 10% | C[C@@H]1CN(C(=O)c2ccccc2)CCN1c1nnc(-c2ncco2)c2ccccc12 | 
